Measured values as given in ChEMBL document CHEMBL1123237 (J Med Chem, 1986).

Legend:
Type in all cases: functional, Artery
Rattus norvegicus [1] = test: Maximum change aortic blood pressure in conscious renal (1clip/2kidney) hypertensive rats at dose 1 mg/kg administered orally at 1 hr; details: route oral
Rattus norvegicus [2] = test: Baseline mean aortic blood pressure in conscious renal (1clip/2kidney) hypertensive rats at dose 1 mg/kg administered orally.
How it was run: (§1)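 Oral dosing in rats cannulated for aortic blood pressure monitoring. Only rats with mean aortic pressure >160 mmHg were used; they weighed 280-320 g at cannulation. Rats had free access to standard chow and tap water on a 12-h dark/12-h light cycle. The value is the pre-dose mean aortic pressure, given as mean ± 1 SEM; 3-6 rats per dose.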

Rattus norvegicus [3] = test: Maximum change aortic blood pressure in conscious renal (1clip/2kidney) hypertensive rats at dose 1 mg/kg administered orally at 8 hr.; details: route oral
Rattus norvegicus [4] = test: Maximum change aortic blood pressure in conscious renal (1clip/2kidney) hypertensive rats at dose 10 mg/kg administered orally at 6 hr.; details: route oral
Rattus norvegicus [5] = test: Maximum change aortic blood pressure in conscious renal (1clip/2kidney) hypertensive rats at dose 30 mg/kg administered orally at 8 hr.; details: route oral
Rattus norvegicus [6] = test: Baseline mean aortic blood pressure in conscious renal (1clip/2kidney) hypertensive rats at dose 30 mg/kg administered orally.; how it was run: as §1
Rattus norvegicus [7] = test: Baseline mean aortic blood pressure in conscious renal (1clip/2kidney) hypertensive rats at dose 3 mg/kg administered orally.; how it was run: as §1
Rattus norvegicus [8] = test: Maximum change aortic blood pressure in conscious renal (1clip/2kidney) hypertensive rats at dose 3 mg/kg administered orally at 8 hr.; details: route oral
Rattus norvegicus [9] = test: Baseline mean aortic blood pressure in conscious renal (1clip/2kidney) hypertensive rats at dose 10 mg/kg administered orally.; how it was run: as §1
Rattus norvegicus [10] = test: Maximum change aortic blood pressure in conscious renal (1clip/2kidney) hypertensive rats at dose 1 mg/kg administered orally at 10 hr; details: route oral
Rattus norvegicus [11] = test: Baseline mean aortic blood pressure in conscious renal (1clip/2kidney) hypertensive rats at dose 1 mg/kg administered orally; details: route oral; how it was run: as §1
Rattus norvegicus [12] = test: Baseline mean aortic blood pressure in conscious renal (1clip/2kidney) hypertensive rats at dose 30 mg/kg administered orally; details: route oral; how it was run: as §1
Rattus norvegicus [13] = test: Maximum change aortic blood pressure in conscious renal (1clip/2kidney) hypertensive rats at dose 30 mg/kg administered orally at 10 hr; details: route oral
Rattus norvegicus [14] = test: Maximum change aortic blood pressure in conscious renal (1clip/2kidney) hypertensive rats at dose 10 mg/kg administered orally at 10 hr.; details: route oral
Rattus norvegicus [15] = test: Maximum change aortic blood pressure in conscious renal (1clip/2kidney) hypertensive rats at dose 30 mg/kg administered orally at 9 hr.; details: route oral
Rattus norvegicus [16] = test: Maximum change aortic blood pressure in conscious renal (1clip/2kidney) hypertensive rats at dose 1 mg/kg administered orally at 9 hr.; details: route oral
Rattus norvegicus [17] = test: Maximum change aortic blood pressure in conscious renal (1clip/2kidney) hypertensive rats at dose 30 mg/kg administered orally at 6 hr.; details: route oral
Rattus norvegicus [18] = test: Maximum change aortic blood pressure in conscious renal (1clip/2kidney) hypertensive rats at dose 3 mg/kg administered orally at 2 hr.; details: route oral
Rattus norvegicus [19] = test: Maximum change aortic blood pressure in conscious renal (1clip/2kidney) hypertensive rats at dose 10 mg/kg administered orally at 5 hr; details: route oral
Rattus norvegicus [20] = test: Maximum change aortic blood pressure in conscious renal (1clip/2kidney) hypertensive rats at dose 1 mg/kg administered orally at 4 hr.; details: route oral
Rattus norvegicus [21] = test: Maximum change aortic blood pressure in conscious renal (1clip/2kidney) hypertensive rats at dose 0.3 mg/kg administered orally at 10 hr.; details: route oral
Rattus norvegicus [22] = test: Baseline mean aortic blood pressure in conscious renal (1clip/2kidney) hypertensive rats at dose 0.3 mg/kg administered orally.; how it was run: as §1
Rattus norvegicus [23] = test: Maximum change aortic blood pressure in conscious renal (1clip/2kidney) hypertensive rats at dose 3 mg/kg administered orally at 5 hr.; details: route oral
Rattus norvegicus [24] = test: Maximum change aortic blood pressure in conscious renal (1clip/2kidney) hypertensive rats at dose 0.3 mg/kg administered orally at 5 hr.; details: route oral
Rattus norvegicus [25] = test: Maximum change aortic blood pressure in conscious renal (1clip/2kidney) hypertensive rats at dose 3 mg/kg administered orally at 6 hr.; details: route oral
Rattus norvegicus [26] = test: Maximum change aortic blood pressure in conscious renal (1clip/2kidney) hypertensive rats at dose 1 mg/kg administered orally at 6 hr.; details: route oral
Rattus norvegicus [27] = test: Maximum change aortic blood pressure in conscious renal (1clip/2kidney) hypertensive rats at dose 30 mg/kg administered orally; details: route oral
Rattus norvegicus [28] = test: Maximum change aortic blood pressure in conscious renal (1clip/2kidney) hypertensive rats at dose 10 mg/kg administered orally at 4 hr.; details: route oral
Rattus norvegicus [29] = test: Maximum change aortic blood pressure in conscious renal (1clip/2kidney) hypertensive rats at dose 0.3 mg/kg administered orally at 2 hr.; details: route oral
Rattus norvegicus [30] = test: Maximum change aortic blood pressure in conscious renal (1clip/2kidney) hypertensive rats at dose 30 mg/kg administered orally at 6 hr; details: route oral
Rattus norvegicus [31] = test: Maximum change aortic blood pressure in conscious renal (1clip/2kidney) hypertensive rats at dose 1 mg/kg administered orally at 7 hr.; details: route oral
Rattus norvegicus [32] = test: Maximum change aortic blood pressure in conscious renal (1clip/2kidney) hypertensive rats at dose 10 mg/kg administered orally at 5 hr.; details: route oral

CC(CS)C(=O)N1Cc2ccccc2CC1C(=O)O (stereo unspecified)
MABP (Rattus norvegicus [1]): -45 mmHg | MABP (Rattus norvegicus [2]): 185 mmHg

COc1cc2c(cc1OC)CN(C(=O)C(C)NC(CCc1ccccc1)C(=O)O)C(C(=O)O)C2 (stereo unspecified)
MABP (Rattus norvegicus [3]): -20 mmHg | MABP (Rattus norvegicus [4]): -52 mmHg | MABP (Rattus norvegicus [5]): -107 mmHg | MABP (Rattus norvegicus [6]): 181 mmHg | MABP (Rattus norvegicus [7]): 199 mmHg | MABP (Rattus norvegicus [8]): -52 mmHg | MABP (Rattus norvegicus [9]): 199 mmHg | MABP (Rattus norvegicus [2]): 199 mmHg

CCOC(=O)[C@H](CCc1ccccc1)N[C@@H](C)C(=O)N1Cc2cc(OC)c(OC)cc2C[C@@H]1C(=O)O
MABP (Rattus norvegicus [5]): -16 mmHg | MABP (Rattus norvegicus [6]): 178 mmHg

CCOC(=O)C(CCc1ccccc1)NC(C)C(=O)N1Cc2ccccc2CC1C(=O)OCC (stereo unspecified)
MABP (Rattus norvegicus [10]): -69 mmHg | MABP (Rattus norvegicus [11]): 208 mmHg

O=C(O)C1c2ccccc2CN1C(=O)CCS (stereo unspecified)
MABP (Rattus norvegicus [12]): 174 mmHg | MABP (Rattus norvegicus [13]): -15 mmHg

CCOC(=O)[C@H](CCc1ccccc1)N[C@@H](C)C(=O)N1Cc2ccccc2[C@H]1C(=O)O
MABP (Rattus norvegicus [9]): 200 mmHg | MABP (Rattus norvegicus [14]): -80 mmHg

CCOC(=O)[C@H](CCc1ccccc1)N[C@@H](C)C(=O)N1Cc2ccccc2C[C@@H]1C(=O)O
MABP (Rattus norvegicus [6]): 187 mmHg | MABP (Rattus norvegicus [15]): -20 mmHg

C[C@H](N[C@@H](CCc1ccccc1)C(=O)O)C(=O)N1CCC[C@H]1C(=O)O [ENALAPRILAT ANHYDROUS]
MABP (Rattus norvegicus [16]): -51 mmHg | MABP (Rattus norvegicus [4]): -57 mmHg | MABP (Rattus norvegicus [6]): 176 mmHg | MABP (Rattus norvegicus [7]): 188 mmHg | MABP (Rattus norvegicus [17]): -70 mmHg | MABP (Rattus norvegicus [9]): 188 mmHg | MABP (Rattus norvegicus [2]): 188 mmHg | MABP (Rattus norvegicus [18]): -54 mmHg

CCOC(=O)[C@H](CCc1ccccc1)N[C@@H](C)C(=O)N1Cc2ccccc2C[C@H]1C(=O)O
MABP (Rattus norvegicus [19]): -87 mmHg | MABP (Rattus norvegicus [20]): -54 mmHg | MABP (Rattus norvegicus [7]): 188 mmHg | MABP (Rattus norvegicus [9]): 181 mmHg | MABP (Rattus norvegicus [21]): -50 mmHg | MABP (Rattus norvegicus [22]): 157 mmHg | MABP (Rattus norvegicus [2]): 196 mmHg | MABP (Rattus norvegicus [23]): -62 mmHg

CC(NC(CCc1ccccc1)C(=O)O)C(=O)N1Cc2ccccc2C1C(=O)O (stereo unspecified)
MABP (Rattus norvegicus [7]): 195 mmHg | MABP (Rattus norvegicus [8]): -74 mmHg

CCOC(=O)[C@@H](CCc1ccccc1)N[C@@H](C)C(=O)N1Cc2cc(OC)c(OC)cc2C[C@H]1C(=O)O
MABP (Rattus norvegicus [5]): -15 mmHg | MABP (Rattus norvegicus [6]): 177 mmHg

CCOC(=O)[C@H](CCc1ccccc1)N[C@@H](C)C(=O)N1Cc2cc(OC)c(OC)cc2C[C@H]1C(=O)O [MOEXIPRIL]
MABP (Rattus norvegicus [4]): -113 mmHg | MABP (Rattus norvegicus [24]): -41 mmHg | MABP (Rattus norvegicus [25]): -39 mmHg | MABP (Rattus norvegicus [7]): 179 mmHg | MABP (Rattus norvegicus [9]): 205 mmHg | MABP (Rattus norvegicus [22]): 201 mmHg | MABP (Rattus norvegicus [26]): -43 mmHg | MABP (Rattus norvegicus [2]): 182 mmHg

CC(CS)C(=O)N1Cc2ccccc2C1C(=O)O (racemic)
MABP (Rattus norvegicus [27]): 0 mmHg | MABP (Rattus norvegicus [12]): 165 mmHg

CCOC(=O)[C@@H](CCc1ccccc1)N[C@@H](C)C(=O)N1Cc2ccccc2C[C@H]1C(=O)O
MABP (Rattus norvegicus [6]): 172 mmHg | MABP (Rattus norvegicus [13]): -11 mmHg

CCOC(=O)[C@H](CCc1ccccc1)N[C@@H](C)C(=O)N1CCC[C@H]1C(=O)O
MABP (Rattus norvegicus [3]): -43 mmHg | MABP (Rattus norvegicus [24]): -79 mmHg | MABP (Rattus norvegicus [7]): 200 mmHg | MABP (Rattus norvegicus [9]): 199 mmHg | MABP (Rattus norvegicus [22]): 201 mmHg | MABP (Rattus norvegicus [2]): 175 mmHg | MABP (Rattus norvegicus [28]): -112 mmHg | MABP (Rattus norvegicus [23]): -112 mmHg

C[C@H](CS)C(=O)N1CCC[C@H]1C(=O)O [CAPTOPRIL]
MABP (Rattus norvegicus [29]): -25 mmHg

CCOC(=O)C(CCc1ccccc1)N1C(=O)C2Cc3ccccc3CN2C(=O)C1C (stereo unspecified) [DIKETOPIPERAZINE DERIVATIVE OF QUINAPRIL]
MABP (Rattus norvegicus [12]): 186 mmHg | MABP (Rattus norvegicus [30]): -28 mmHg

C[C@H](N[C@@H](CCc1ccccc1)C(=O)O)C(=O)N1Cc2ccccc2C[C@H]1C(=O)O
MABP (Rattus norvegicus [31]): -44 mmHg | MABP (Rattus norvegicus [32]): -76 mmHg | MABP (Rattus norvegicus [6]): 192 mmHg | MABP (Rattus norvegicus [15]): -89 mmHg | MABP (Rattus norvegicus [7]): 199 mmHg | MABP (Rattus norvegicus [9]): 199 mmHg | MABP (Rattus norvegicus [2]): 199 mmHg | MABP (Rattus norvegicus [18]): -45 mmHg
